The values below come from ChEMBL document CHEMBL4831480, “Identification of First-in-Class Inhibitors of Kallikrein-Related Peptidase 6 That Promote Oligodendrocyte Differentiation” (J Med Chem, 2021).

Assay [1] is filed under the species Homo sapiens. Kind of assay: Inhibition of Matriptase (unknown origin) assessed as inhibition of release of AMC fluorescent product using […] as substrate at 10 uM incubated for 30 mins by microplate reader relative to control.
Assay [2] concerns the target Plasminogen (Homo sapiens, UniProt P00747). Kind of assay: Inhibition of plasmin (unknown origin) assessed as release of AMC fluorescent product using Boc-QAR-AMC as substrate incubated for 30 mins by microplate reader.
In assay [3] the target is Kallikrein-4 (Homo sapiens) (UniProt Q9Y5K2). Kind of assay: Inhibition of KLK4 (unknown origin) assessed as inhibition of release of AMC fluorescent product using H-VPR-AMC as substrate at 10 uM incubated for 30 mins by microplate reader relative to control.
Assay [4] deals with Kallikrein-5 (Homo sapiens) (UniProt Q9Y337). Kind of assay: Inhibition of KLK5 (unknown origin) assessed as inhibition of release of AMC fluorescent product using H-VPR-AMC as substrate at 10 uM incubated for 30 mins by microplate reader relative to control.
Assay [5] has as its target T1, Kallikrein-13 (Homo sapiens) (UniProt Q9UKR3).
T1 sequence (whole entry): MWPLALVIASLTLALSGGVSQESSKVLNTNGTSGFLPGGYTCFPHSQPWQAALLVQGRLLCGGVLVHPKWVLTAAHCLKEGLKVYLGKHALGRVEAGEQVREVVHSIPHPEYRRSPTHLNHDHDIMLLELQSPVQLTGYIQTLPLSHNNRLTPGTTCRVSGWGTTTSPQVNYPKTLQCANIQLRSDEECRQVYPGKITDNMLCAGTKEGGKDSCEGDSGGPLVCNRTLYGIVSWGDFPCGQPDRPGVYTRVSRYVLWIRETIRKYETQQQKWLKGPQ
Nature of the assay: Inhibition of KLK13 (unknown origin) assessed as inhibition of release of AMC fluorescent product using H-VPR-AMC as substrate at 10 uM incubated for 30 mins by microplate reader relative to control.

The target of assay [6] is T2, Kallikrein-14 (Homo sapiens) (UniProt Q9P0G3).
T2 sequence (whole entry): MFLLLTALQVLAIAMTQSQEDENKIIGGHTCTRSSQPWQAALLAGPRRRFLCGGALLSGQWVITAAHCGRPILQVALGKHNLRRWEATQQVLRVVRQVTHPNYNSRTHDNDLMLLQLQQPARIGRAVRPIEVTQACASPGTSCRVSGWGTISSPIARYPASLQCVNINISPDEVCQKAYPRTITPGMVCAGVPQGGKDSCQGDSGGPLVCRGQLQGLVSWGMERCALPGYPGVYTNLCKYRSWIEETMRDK
Nature of the assay: Inhibition of KLK14 (unknown origin) assessed as inhibition of release of AMC fluorescent product using H-VPR-AMC as substrate at 10 uM incubated for 30 mins by microplate reader relative to control.

Assay [7] has as its target T3, Caspase-2 (Homo sapiens) (UniProt P42575).
T3 sequence (whole entry): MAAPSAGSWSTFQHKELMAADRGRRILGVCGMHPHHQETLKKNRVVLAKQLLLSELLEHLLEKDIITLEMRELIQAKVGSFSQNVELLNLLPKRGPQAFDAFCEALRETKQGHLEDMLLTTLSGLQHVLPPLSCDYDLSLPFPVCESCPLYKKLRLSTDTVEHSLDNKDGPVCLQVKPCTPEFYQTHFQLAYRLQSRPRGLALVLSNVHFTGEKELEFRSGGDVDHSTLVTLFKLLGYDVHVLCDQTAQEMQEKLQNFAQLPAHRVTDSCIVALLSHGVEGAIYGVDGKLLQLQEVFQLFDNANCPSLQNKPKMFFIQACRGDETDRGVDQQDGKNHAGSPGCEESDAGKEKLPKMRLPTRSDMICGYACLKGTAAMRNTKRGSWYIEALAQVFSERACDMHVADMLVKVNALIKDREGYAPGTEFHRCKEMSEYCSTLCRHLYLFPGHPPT
Kind of assay: Inhibition of Caspase-2 (unknown origin) assessed as inhibition of release of AMC fluorescent product using Ac-VDVAD-AMC as substrate at 10 uM incubated for 30 mins by microplate reader relative to control. The procedure, abridged: (§1)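 Each inhibitor at 10 μM was preincubated 15 min at 37 °C with the protease at an optimized concentration in its own buffer. Reaction started with AMC substrate: Ac-VDVAD-AMC 25 μM (caspase-2), Ac-DEVD-AMC 10 μM (caspase-3), Ac-VEID-AMC 100 μM (caspase-6), Z-LR-AMC 50 μM (cathepsin L), Z-GGR-AMC 100 μM (tPA). Read for 30 min at 37 °C; % inhibition from initial rates versus DMSO; 3 independent experiments.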

Assay [8] deals with T4, Caspase-3 (Homo sapiens) (UniProt P42574).
T4 sequence (whole entry): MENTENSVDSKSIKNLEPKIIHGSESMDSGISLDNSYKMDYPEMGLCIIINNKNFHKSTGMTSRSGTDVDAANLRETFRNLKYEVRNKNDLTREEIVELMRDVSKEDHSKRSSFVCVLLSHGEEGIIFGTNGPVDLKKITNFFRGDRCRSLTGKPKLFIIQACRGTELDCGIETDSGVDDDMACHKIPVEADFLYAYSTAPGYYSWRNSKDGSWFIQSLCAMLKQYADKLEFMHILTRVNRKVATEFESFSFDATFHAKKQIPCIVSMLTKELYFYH
Nature of the assay: Inhibition of Caspase-3 (unknown origin) assessed as inhibition of release of AMC fluorescent product using Ac-DEVD-AMC as substrate at 10 uM incubated for 30 mins by microplate reader relative to control. The procedure, abridged: as §1

Assay [9] concerns the target Tissue-type plasminogen activator (Homo sapiens) (UniProt P00750). Kind of assay: Inhibition of tPA (unknown origin) assessed as inhibition of release of AMC fluorescent product using Z-GGR-AMC as substrate at 10 uM incubated for 30 mins by microplate reader relative to control. In short, it runs like this:
as §1

Assay [10] has as its target T5, Kallikrein-11 (Homo sapiens) (UniProt Q9UBX7).
T5 sequence (whole entry): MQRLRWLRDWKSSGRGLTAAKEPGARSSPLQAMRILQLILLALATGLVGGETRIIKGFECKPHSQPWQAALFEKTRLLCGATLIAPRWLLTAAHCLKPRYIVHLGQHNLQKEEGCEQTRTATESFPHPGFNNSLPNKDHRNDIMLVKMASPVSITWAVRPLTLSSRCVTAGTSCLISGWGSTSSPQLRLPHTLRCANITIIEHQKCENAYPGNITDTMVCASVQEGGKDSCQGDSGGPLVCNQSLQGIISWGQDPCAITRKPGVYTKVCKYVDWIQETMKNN
Kind of assay: Inhibition of KLK11 (unknown origin) assessed as inhibition of release of AMC fluorescent product using Boc-QAR-AMC as substrate at 10 uM incubated for 30 mins by microplate reader relative to control.

The target of assay [11] is Kallikrein-7 (Homo sapiens) (UniProt P49862). Kind of assay: Inhibition of KLK7 (unknown origin) assessed as inhibition of release of AMC fluorescent product using MeO-Suc-RPY-AMC as substrate at 10 uM incubated for 30 mins by microplate reader relative to control.

By inhibition is commonly meant the percentage by which the read-out fell short of the control. One may read the IC50 as the point on the concentration scale where inhibition reaches its midpoint.

Kallikrein-4 (Homo sapiens), sequence (Q9Y5K2 whole entry): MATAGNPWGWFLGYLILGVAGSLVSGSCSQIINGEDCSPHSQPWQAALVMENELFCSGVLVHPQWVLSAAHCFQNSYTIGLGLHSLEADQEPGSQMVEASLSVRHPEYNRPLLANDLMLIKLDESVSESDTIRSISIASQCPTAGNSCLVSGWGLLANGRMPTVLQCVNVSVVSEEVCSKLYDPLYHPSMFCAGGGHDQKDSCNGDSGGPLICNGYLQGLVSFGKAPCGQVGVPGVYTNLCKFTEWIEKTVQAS
Plasminogen, sequence (P00747 97-580 limits assumed): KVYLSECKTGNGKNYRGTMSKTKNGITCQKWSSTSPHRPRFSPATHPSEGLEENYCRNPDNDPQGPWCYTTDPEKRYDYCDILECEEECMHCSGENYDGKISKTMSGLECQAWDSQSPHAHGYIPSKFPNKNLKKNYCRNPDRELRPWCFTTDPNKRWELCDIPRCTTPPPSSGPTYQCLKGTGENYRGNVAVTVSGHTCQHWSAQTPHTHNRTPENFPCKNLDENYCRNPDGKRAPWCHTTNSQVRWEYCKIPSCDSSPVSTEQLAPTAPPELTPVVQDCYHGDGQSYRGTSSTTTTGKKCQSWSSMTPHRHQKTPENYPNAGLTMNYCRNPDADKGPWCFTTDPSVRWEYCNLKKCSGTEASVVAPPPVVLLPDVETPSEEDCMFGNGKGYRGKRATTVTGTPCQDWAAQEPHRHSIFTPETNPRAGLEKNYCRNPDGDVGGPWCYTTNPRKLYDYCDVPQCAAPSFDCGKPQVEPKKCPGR
Plasminogen, sequence (P00747 581-810 limits assumed): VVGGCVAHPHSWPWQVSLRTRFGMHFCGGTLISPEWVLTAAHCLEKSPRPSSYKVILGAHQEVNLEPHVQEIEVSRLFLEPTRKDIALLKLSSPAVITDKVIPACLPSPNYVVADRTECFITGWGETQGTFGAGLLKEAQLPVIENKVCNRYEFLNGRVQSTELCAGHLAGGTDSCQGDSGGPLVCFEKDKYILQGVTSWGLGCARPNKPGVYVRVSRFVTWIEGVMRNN
Kallikrein-7 (Homo sapiens), sequence (P49862 30-253 limits assumed): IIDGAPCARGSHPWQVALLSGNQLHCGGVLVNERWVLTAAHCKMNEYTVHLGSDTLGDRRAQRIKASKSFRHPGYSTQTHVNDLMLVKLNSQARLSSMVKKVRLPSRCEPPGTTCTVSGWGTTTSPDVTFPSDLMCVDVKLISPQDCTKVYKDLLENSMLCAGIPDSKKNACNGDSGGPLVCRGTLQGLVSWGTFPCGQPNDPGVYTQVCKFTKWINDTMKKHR
Kallikrein-5 (Homo sapiens), sequence (Q9Y337 whole entry): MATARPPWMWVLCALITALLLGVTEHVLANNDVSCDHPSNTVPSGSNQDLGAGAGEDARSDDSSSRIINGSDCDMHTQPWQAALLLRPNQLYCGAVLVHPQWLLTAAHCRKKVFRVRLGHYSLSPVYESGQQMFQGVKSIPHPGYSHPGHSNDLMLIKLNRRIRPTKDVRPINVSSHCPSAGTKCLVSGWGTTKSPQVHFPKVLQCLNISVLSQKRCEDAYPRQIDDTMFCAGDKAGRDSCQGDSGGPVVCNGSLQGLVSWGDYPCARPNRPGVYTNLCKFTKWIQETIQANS
Tissue-type plasminogen activator (Homo sapiens), sequence (P00750 36-562 limits assumed): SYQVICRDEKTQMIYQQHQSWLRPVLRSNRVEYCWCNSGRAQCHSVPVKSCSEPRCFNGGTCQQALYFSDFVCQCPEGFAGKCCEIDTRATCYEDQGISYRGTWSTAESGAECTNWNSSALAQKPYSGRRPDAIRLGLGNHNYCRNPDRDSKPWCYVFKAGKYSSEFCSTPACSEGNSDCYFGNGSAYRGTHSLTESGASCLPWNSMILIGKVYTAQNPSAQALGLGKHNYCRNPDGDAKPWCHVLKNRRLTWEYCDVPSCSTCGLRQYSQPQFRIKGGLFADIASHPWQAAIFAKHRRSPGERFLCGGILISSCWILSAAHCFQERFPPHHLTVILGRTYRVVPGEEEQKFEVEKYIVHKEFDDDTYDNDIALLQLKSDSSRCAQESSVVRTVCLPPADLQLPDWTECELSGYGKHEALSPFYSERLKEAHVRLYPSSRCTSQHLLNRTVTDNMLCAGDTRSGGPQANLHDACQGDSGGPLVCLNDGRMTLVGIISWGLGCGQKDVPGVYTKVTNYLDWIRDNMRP

As to `Cl.NCc1ccc(NC(=O)c2ccc3ccccc3c2O)cc1`, the inhibition worked out at 29% in [1]; 14% in [3]; 22% in assay [4]; 2% in assay [5]; 11% in assay [6]; 30% in assay [7]. The inhibition was determined as 10% in assay [8], 18% in [9], 80% in [10] and 0% in assay [11]. Moreover, the half-maximal inhibitory concentration (IC50) in assay [2] was determined as 10.2 µM.

As to `Cc1ccc(C(=O)Nc2ccc(CN)cc2)c(O)c1.Cl`, the inhibition in assay [1] worked out at 0%; in assay [3], 0%; in [4], 5%; in assay [5], 10%; in [6], 3%; in assay [7] it was 0%. Also, the inhibition in assay [8] was 0%; in assay [9] it was 0%; in assay [10] it was 39%; in [11] it was 12%. In addition, in assay [2], the IC50 worked out at 9.2 µM.

Turning to `CC(C)c1ccc(C(=O)Nc2ccc(CN)cc2)c(O)c1`, the inhibition in [1] is 13%; in [3], 45%; in assay [4] it was 24%; in assay [5] it was 15%; in [6], 12%; in assay [7], 15%. The inhibition in [8] is 13%; in [9] it was 6%; in assay [10], 75%; in [11], 7%. For the same molecule, in [2], the IC50 stood at 4.8 µM.

For the molecule `COc1ccc2c(O)c(C(=O)Nc3ccc(CN)cc3)ccc2c1`, the inhibition in assay [1] came to 37%; in assay [3] it was 3%; in [4] it was 31%; in assay [5], 0%; in [6], 16%; in assay [7], 14%. Further, the inhibition in assay [8] is 3%; in assay [9], 10%; in assay [10], 0%; in assay [11] it was 10%. The IC50 in [2] was 3.3 µM.

Regarding `Cc1ccc2ccc(C(=O)Nc3ccc(CN)cc3)c(O)c2c1`, the inhibition in assay [1] came to 0%; in assay [3], 6%; in [4] it was 0%; in assay [5], 12%; in [6], 4%; in [7], 8%. Besides, the inhibition in assay [8] was determined as 10%; in [9], 9%; in assay [10], 88%; in assay [11] it was 11%. In assay [2], the half-maximal inhibitory concentration (IC50) is 6.7 µM.

Take `Cl.NCc1ccc(NC(=O)c2cc3ccccc3cc2O)cc1`: the inhibition came to 8% in [1]; 2% in [3]; 4% in assay [4]; 19% in assay [5]; 5% in assay [6]; 4% in assay [7]. For the same molecule, the inhibition in [8] worked out at 5%; in assay [9], 6%; in assay [10], 45%; in [11], 6%. Also, the IC50 in assay [2] was 7.4 µM.

As for `CC(C)(C)c1ccc(O)c(C(=O)Nc2ccc(CN)cc2)c1.Cl`, the inhibition in [1] turned out to be 0%; in assay [3], 0%; in [4], 35%; in [5] it was 5%; in assay [6], 1.5%; in assay [7], 5%. For the same molecule, the inhibition in assay [8] turned out to be 11%; in assay [9], 11%; in assay [10], 56%; in assay [11], 9%. Besides, the IC50 in assay [2] was 21.3 µM.
